Hits are enriched below; roughly 2.9% of the tested compounds scored in any of these assays.
IMP-1 inh-1 = blocks Pseudomonas aeruginosa IMP-1 metallo-beta-lactamase; inhibition, % at 5.6 µM; purified IMP-1, nitrocefin hydrolysis, epi-absorbance fluorescence; AID 1556; hit rate 0.45% among 290,000;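 active = inhibition above the mean plus 3 SD of all compounds in the same screening run, cut at about 4.5% in these data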
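System: purified recombinant IMP-1 beta-lactamase. Medium: Zinc- and detergent-supplemented HEPES buffer, pH 7.1. Compound: one 5.6 µM dose […]. Schedule: 15 min preincubation plus 25 min reaction at 25 °C. Technique: Epi-absorbance fluorescence, 480 nm excitation, 530 nm emission.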
PolyA inhibitor = yeast polyadenylation inhibition. S. cerevisiae SKY197-pL101 polyadenylation reporter, beta-gal luminescence; efflux-impaired pdr1/pdr3 knockout yeast; score 100 = 6 SD above DMSO. activity score, % at 12 µM. AID 1875. hit rate 0.02% among 300,000;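 active = lowest replicate activity score at least 50, where 100 means six control SD above control mean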;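 also: yeast exposed to compound for 9 h at 30 °C; higher score means more reporter readthrough which indicates perturbed polyadenylation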
VIM-2 inhibitor = blocks Pseudomonas aeruginosa VIM-2 metallo-beta-lactamase; purified VIM-2, nitrocefin hydrolysis, epi-absorbance fluorescence; inhibition, % at 5.6 µM; hit rate 0.89% among 290,000; AID 1527;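 active = inhibition above the mean of all tested compounds plus 3 SD, cutoff set per screening run, cut at about 7.5% in these data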;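 also: red hydrolysis product quenches plate fluorescence so inhibitors raise well fluorescence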
NLRP3 yeast inh = inhibitors of NALP3 inflammasome in yeast; Yeast reconstituted NLRP3/ASC/caspase-1, beta-gal luminescence, 24 h; inhibition, % at 10 µM; hit rate 0.39% among 330,000; AID 2825;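 active = inhibition of 50% or more; inactive = inhibition below 50%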
NALP1 inh = NALP1 inhibition; S. cerevisiae NALP1/ASC/caspase-1 growth, X-gal OD620, 72 h; hit rate 0.61% among 280,000; inhibition, % at 10 µM; in the data active = inhibition mostly above about 24%, no sharp cut-off; inactive = mostly below about 32%
SUMO Mot1 rescue = blocks SUMOylation pathway, rescuing yeast Mot1-301 growth. S. cerevisiae Mot1-301 growth rescue, ATP luminescence, 38.5C; percent above DMSO median, 100 means doubled. growth rescue, % at 18.8 µM. hit rate 1% among 320,000;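 active = every valid replicate shows activation above 250% relative to neutral control wells; inactive = the rest, any valid replicate at or below 250%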
IMP-1 inh-2 = selectivity counter-screen for VIM-2 inhibitors: IMP-1 metallo-beta-lactamase inhibitors. shares compounds with VIM-2 inhibitor. purified IMP-1, nitrocefin hydrolysis, epi-absorbance fluorescence. inhibition, % at 5.6 µM. 1,300 tested, under 10 active. AID 1856; call rule not given here
VIM-2 FRET ctr = VIM-2 FRET inhibition, artifact counter-screen; shares compounds with VIM-2 inhibitor; purified VIM-2, CCF2 FRET substrate hydrolysis; inhibition, % at 5.6 µM; hit rate 23% among 1,300;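 active = inhibition above the mean of all tested compounds plus 3 SD, cut at about 19% in these data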
TEM-1 counter-1 = selectivity counter-screen for VIM-2 inhibitors: E. coli TEM-1 inhibitors; shares compounds with VIM-2 inhibitor; AID 1866; hit rate 3% among 1,300; inhibition, % at 5.6 µM; Purified TEM-1, nitrocefin hydrolysis, epi-absorbance fluorescence;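 active = inhibition above that campaign's mean inhibition plus 3 SD, cut at about 0.46% in these data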
Target sequence (P62593 whole entry, looked up): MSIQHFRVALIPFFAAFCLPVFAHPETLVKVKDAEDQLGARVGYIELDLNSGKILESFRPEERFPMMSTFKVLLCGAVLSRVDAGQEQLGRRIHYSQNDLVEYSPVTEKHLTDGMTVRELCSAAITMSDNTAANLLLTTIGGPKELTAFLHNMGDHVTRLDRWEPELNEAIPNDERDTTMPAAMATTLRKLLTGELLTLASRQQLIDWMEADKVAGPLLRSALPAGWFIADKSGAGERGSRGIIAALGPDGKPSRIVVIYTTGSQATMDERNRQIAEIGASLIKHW
VIM-2 inh conf = confirmation of P. aeruginosa VIM-2 metallo-beta-lactamase inhibitors; shares compounds with VIM-2 inhibitor; purified VIM-2, nitrocefin hydrolysis, epi-absorbance; inhibition, % at 5.6 µM; hit rate 96% among 1,300; AID 2187;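 active = inhibition of the VIM-2 beta-lactamase enzyme above about 11% from the earlier first-round screen, limit read from the data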
VIM-2 inh confirm = VIM-2 inhibition, confirmation assay; shares compounds with IMP-1 inh-1; purified VIM-2 enzyme, nitrocefin absorbance; inhibition, % at 5.6 µM; hit rate 73% among 200; AID 1860; in the data active = inhibition above about 8%
TEM-1 counter-2 = blocks E. coli TEM-1 beta-lactamase, VIM-2 IMP-1 counter-screen; shares compounds with IMP-1 inh-1; nitrocefin absorbance inhibition; hit rate 50% among 200; inhibition, % at 5.6 µM; in the data active = inhibition above about 0.66%
IMP-1 inh conf = confirmation of P. aeruginosa IMP-1 metallo-beta-lactamase inhibitors; shares compounds with IMP-1 inh-1; purified IMP-1 enzyme, absorbance substrate hydrolysis; inhibition, % at 5.6 µM; hit rate 60% among 200; AID 2189; in the data active = inhibition above about 4.9%
Mot1 SUMO dose = inhibits SUMO pathway, affecting Mot1-301 yeast growth; shares compounds with SUMO Mot1 rescue; S. cerevisiae Mot1-301 galactose growth, ATP luminescence, 24 h; -100 = growth of slx-deleted rescue strain; growth activity, percent, % at 42 µM; 2,300 tested, under 10 active; AID 493004;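 active = Signal drops as the depositor expects, and the fitted half-maximal dose is no more than ten times the top valid tested dose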;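 also: more negative values mean stronger growth rescue toward the control strain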
Hits are given with their value; 0 = inactive; - = no result given; + = active, no number.

SMILES	IMP-1 inh-1	PolyA inhibitor	VIM-2 inhibitor	NLRP3 yeast inh	NALP1 inh	SUMO Mot1 rescue	Mot1 SUMO dose	others
CC1CCN(C(=O)C(C)Cl)CC1 (stereo not drawn)	0	0	0	0	0	0	-
CCOC(=O)c1c(C)n(Cc2ccc3c(c2)OCO3)c2ccc(O)cc12	0	0	0	0	0	0	-
Cc1cc(/C=C2\C(=O)NC(=O)N(c3ccccc3F)C2=O)c(C)n1-c1cc(C(=O)O)cc(C(=O)O)c1	0	0	0	0	0	737	0
COC(=O)[C@@H]1[C@@H](C(=O)OC)C2(c3ccccc3-c3ccccc32)N(c2ccc(Cl)cc2)N1C#N	0	0	0	0	0	427	0
CCOC(=O)C1(c2ccccc2)CCN(CCC(=O)Nc2ccccc2OC)CC1	0	0	0	0	0	378	0
CCOC(=O)C1(c2ccccc2)CCN(CCC(=O)Nc2ccc(F)cc2)CC1	-	-	-	0	-	0	-
O=C1CN=C(c2cccc(Br)c2)c2cc(Br)ccc2N1	0	0	0	0	0	0	-
OC1(c2ccc(F)cc2)CC2CCC(C1)N2Cc1nnnn1C1CCCCC1 (stereo not drawn)	0	0	0	0	0	674	0
O=[N+]([O-])c1ccc(N2CCCCC2)c2ncccc12	0	0	0	0	0	0	-
Clc1ccc(NC2=NCCCS2)cc1Cl	0	0	0	0	0	0	-
COc1ccc(Oc2c(C)oc3cc(OC(=O)N(C)C)ccc3c2=O)cc1	0	0	0	0	0	524	0
Nc1ccc2ccc3cccc[n+]3c2c1	26	0	25	0	0	0	-	VIM-2 inh confirm=35;TEM-1 counter-2=40;IMP-1 inh conf=24
CCC1C(c2ccccc2)NC(c2ccccc2)CC1(O)c1ccc(F)cc1 (stereo not drawn)	0	0	0	0	0	683	0
O=[N+]([O-])c1cc(F)c(N2CCCCC2)cc1Br	0	0	0	0	-	0	-
CC(C)C[C@H](NP(=O)(O)O[C@@H]1O[C@@H](C)[C@H](O)[C@@H](O)[C@H]1O)C(=O)N[C@@H](Cc1c[nH]c2ccccc12)C(=O)O	-	-	-	0	-	0	-
Cc1cc2c(C(F)(F)F)cc(=O)oc2c2c1NCCC2	0	0	0	0	0	0	-
Cc1ccc(C2SCC(=O)Nc3c2c(=O)[nH]n3C2CCOC(C)(C)C2)cc1 (stereo not drawn)	0	0	0	0	0	0	-
O=C(O)c1ccccc1NC(=O)N1C[C@H]2C[C@@H](C1)c1cccc(=O)n1C2	0	0	0	0	0	0	-
CCOc1c(P(=S)(N(C)C)N(C)C)c(C)nn1-c1ccccc1	0	0	0	0	0	891	0
CCCCCOc1ccc(C)cc1CN(CCCl)CCCl	0	0	0	0	0	0	-
COC1=C(C)C(=O)O[C@]12C(=O)C(C)=C1CCCCN3[C@H]([C@@H]4C[C@H](C)C(=O)O4)CC[C@]132	-	-	-	0	-	0	-
C=C1C(O)[C@@H]2O[C@]3(CC[C@H](/C=C/C(C)[C@@H]4CC(C)=CC5(O[C@H](C[C@@](C)(O)C(=O)O)CCC5O)O4)O3)CC[C@H]2O[C@@H]1C(O)CC(C)[C@H]1OC2(CCCCO2)CCC1C (stereo partly drawn)	-	-	-	0	-	888	0
C[N+](C)(C)CC(=O)Nc1ccc(Cl)cc1C(=O)c1ccccc1	0	-	0	0	0	415	0
COc1ccc(C2SCC(=O)Nc3c2c(=O)[nH]n3C2CCCCC2)cc1 (stereo not drawn)	0	0	0	0	0	824	0
CC(C)C/C(=N/O)c1c[nH]c2ccccc12	0	0	0	0	0	572	0
SMILES	IMP-1 inh-1	PolyA inhibitor	VIM-2 inhibitor	NLRP3 yeast inh	NALP1 inh	SUMO Mot1 rescue	Mot1 SUMO dose	others
Nc1c(C(=O)NCCN2CCOCC2)c2nc3ccccc3nc2n1Cc1ccco1	0	0	15	0	0	0	-	IMP-1 inh-2=0;VIM-2 FRET ctr=0;TEM-1 counter-1=0;VIM-2 inh conf=29
CN(C)C1(c2nnnn2-c2ccc(Cl)cc2)CCCCC1	0	0	0	0	0	737	0
CC(=O)N1CCN(CCN=Cc2c(O)n(-c3ccc(C)cc3)c(=S)[nH]c2=O)CC1	0	0	0	0	0	0	-
COc1ccc2c(c1)[C@@]13CCC=C[C@H]1[C@@H](C2)NCC3	-	-	-	0	-	455	0
CCOP(=O)(OCC)c1cc(CC)ccc1O	0	0	0	0	0	+	0
COC(=O)c1c(C)n(Cc2ccc3c(c2)OCO3)c2ccc(O)cc12	0	0	0	0	0	696	0
FC(F)(F)Oc1ccc(C2NCc3ccccc3-n3cccc32)cc1 (stereo not drawn)	0	0	0	0	0	0	-
OCCN1C2CCC1CC(O)(c1ccc(F)cc1)C2 (stereo not drawn)	0	0	0	0	0	0	-
O=c1cc(C(F)(F)F)c2cc3c4c(c2o1)CCCN4CCC3	7.8	0	8.5	0	0	0	-	VIM-2 inh confirm=35;TEM-1 counter-2=52;IMP-1 inh conf=26
C[C@]12CC[C@H]3[C@@H](CCC4=CC(=O)CC[C@@]43C)[C@@H]1CC[C@@H]2O	-	-	-	0	-	-	-
COc1ccccc1-n1c(O)c(/C=N/N2CCCCC2)c(=O)n(-c2ccccc2OC)c1=S	0	0	0	0	0	0	-
O=[N+]([O-])c1ccc(N2CCCCCC2)c2nonc12	15	0	13	0	0	0	-	VIM-2 inh confirm=19;TEM-1 counter-2=22;IMP-1 inh conf=16
COC(=O)C1=C(c2cc3ccccc3o2)C[C@@H]2CC[C@H]1N2C(=O)NCc1ccco1	-	0	-	0	-	0	-

Assay outcomes: PubChem BioAssay, several laboratories
